Like-named read-outs stand apart in the source and are kept apart here.
Key:
recombinant human α2A -R = biological target: T1, recombinant human α2A -R (Homo sapiens, UniProt P08913); assay: [3H]clonidine radioligand competitive binding assay; details: Kd with the Cheng–Prusoff correction, 15 nM [3H]-clonidine
T1 sequence (P08913 1-465): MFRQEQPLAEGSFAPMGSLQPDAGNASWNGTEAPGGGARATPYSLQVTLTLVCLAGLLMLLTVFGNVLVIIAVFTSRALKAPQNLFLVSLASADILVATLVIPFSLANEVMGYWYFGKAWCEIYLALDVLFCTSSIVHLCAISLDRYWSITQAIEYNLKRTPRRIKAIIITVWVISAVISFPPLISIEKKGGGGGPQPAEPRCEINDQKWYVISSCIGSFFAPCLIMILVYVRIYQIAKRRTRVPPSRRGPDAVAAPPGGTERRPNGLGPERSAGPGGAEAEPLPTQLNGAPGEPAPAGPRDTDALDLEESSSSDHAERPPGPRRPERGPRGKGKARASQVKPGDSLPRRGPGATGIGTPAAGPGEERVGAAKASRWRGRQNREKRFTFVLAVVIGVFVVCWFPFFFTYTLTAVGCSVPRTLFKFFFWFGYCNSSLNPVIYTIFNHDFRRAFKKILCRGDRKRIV

Xenopus laevis tadpoles = assay: Hypnotic activity Xenopus laevis tadpole bioassay; type: in vivo; details: for EC50: Xenopus laevis
Outline: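 Albino tadpoles at stages 45–47, 10 per dish, kept at 21–22 °C. They were exposed for 30 min to graded concentrations of test compound, with or without 10 μM atipamezole, in E3 artificial pond water containing <0.01% (v/v) DMSO. Loss of spontaneous movement was scored. Animals were then moved to fresh pond water and watched for toxicity. Each concentration was run in triplicate and reported as mean ± SEM.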

[1] = biological target: human serum albumin (hSA) (Homo sapiens, UniProt P02768); assay: Isothermal titration calorimetry with human serum albumin; type: binding
Chain of human serum albumin (hSA) (P02768 25-609): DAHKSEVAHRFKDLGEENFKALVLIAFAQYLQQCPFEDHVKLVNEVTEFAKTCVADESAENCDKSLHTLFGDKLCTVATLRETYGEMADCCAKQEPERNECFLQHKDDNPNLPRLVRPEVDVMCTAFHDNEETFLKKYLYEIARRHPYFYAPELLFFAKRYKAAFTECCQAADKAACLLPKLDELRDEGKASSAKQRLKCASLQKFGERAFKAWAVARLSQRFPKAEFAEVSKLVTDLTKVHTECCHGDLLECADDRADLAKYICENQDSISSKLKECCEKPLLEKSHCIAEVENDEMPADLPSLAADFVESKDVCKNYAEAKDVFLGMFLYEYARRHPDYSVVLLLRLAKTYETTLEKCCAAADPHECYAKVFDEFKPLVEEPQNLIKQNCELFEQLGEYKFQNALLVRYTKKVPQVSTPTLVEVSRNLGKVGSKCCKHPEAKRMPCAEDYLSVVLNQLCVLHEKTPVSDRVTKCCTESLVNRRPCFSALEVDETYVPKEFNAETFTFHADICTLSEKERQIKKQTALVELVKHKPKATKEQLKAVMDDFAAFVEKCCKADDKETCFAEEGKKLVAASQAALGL
Outline: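 The calorimeter cell held 20 μM human serum albumin in PBS (150 mM NaCl, 20 mM sodium phosphate, pH 7.4), with ddH2O in the reference cell. The titrant was 0.22 mM test compound, made as a filtered saturated PBS solution with concentration checked by UV absorbance. Injections were spaced 300 s apart at 30 °C. Data were corrected for heats of dilution and fitted to a single set of independent sites. Ka from triplicate runs was averaged.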

[2] = biological target: T2, human α2A adrenergic receptor (Homo sapiens, UniProt P08913); assay: [35S]GTPγS binding assay; type: biochemical; details: 1 μM RX 821002 (selective α2 antagonist)
T2 sequence (P08913 1-465): T1 sequence (P08913 1-465)

albumin = details: cited from earlier work
[3] = 0.5 h, read-out: hypnotic EC50 (loss of spontaneous movement)

| SMILES | Kd (recombinant human α2A -R; with UV exposure (350 nm light, 30 min)) [nM] | Kd (recombinant human α2A -R; without UV) [nM] | EC50 (Xenopus laevis tadpoles; [3]) [nM] | toxicity in Xenopus tadpoles (Xenopus laevis tadpoles; observed after transfer to fresh pond water) | Kd [1] [nM] | α2A-R activity in the presence of RX 821,002 [2] | fraction bound to albumin in plasma (albumin) [%] | EC50 (Xenopus laevis tadpoles; read-out: behavioral EC50 in Xenopus tadpoles) [nM] |
| --- | --- | --- | --- | --- | --- | --- | --- | --- |
| CC(c1cccc(C2(C(F)(F)F)N=N2)c1)c1cnc[nH]1 (stereo not drawn) [azi-medetomidine, 5-(1-(3-(3-(trifluoromethyl)-3H-diazirine-3-yl)phenyl)ethyl)-1H-imidazole] | 3.68 | 2.1 | 4650 | did not display any frank toxicity | 29000 | eliminated all α2A -R activity |  |  |
| Cc1cccc([C@H](C)c2cnc[nH]2)c1C [dexmedetomidine, reference compound] |  |  | 860 |  |  |  | > 90 | 800 |
